# Source: ChEMBL document CHEMBL1122612, “7-(Ethoxycarbonyl)-6,8-dimethyl-2-phenyl-1(2H)-phthalazinone derivatives: synthesis and inhibitory effects on platelet aggregation” (J Med Chem, 1984)
# Species: Oryctolagus cuniculus
# Experiment: Inhibition of arachidonic acid induced platelet aggregation in rabbit platelet rich plasma
# Format: functional
# Details: read-out: ED50 (the source's name)
# Method in brief: (§1)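 Rabbit blood drawn from the carotid artery (pentobarbital anaesthesia, 35 mg/kg iv) into 3.8% sodium citrate (1/10 volume). PRP obtained by spinning at 150g for 15 min; 3.5-4.5 × 10^5 platelets/μL. Compound in Me2SO (≤0.5% final) preincubated 3 min at 37 °C with 1200 rpm stirring. Aggregation then started with 137 μM AA (final) and read turbidimetrically. Inhibition = maximum deflection relative to vehicle; ED50 range from three experiments.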
row,SMILES,EC50
1,CCOC(=O)c1ccc(-n2ncc3cc(C)c(C(=O)OCC)c(C)c3c2=O)cc1,≥ 50 µM
2,CCOC(=O)c1c(C)cc2cnn(-c3ccc(F)cc3)c(=O)c2c1C,≥ 50 µM
3,CCOC(=O)c1c(C)cc2cnn(-c3ccc(NC(C)=O)cc3)c(=O)c2c1C,≥ 50 µM
4,CCOC(=O)c1c(C)cc2cnn(-c3cccc(OC)c3)c(=O)c2c1C,≥ 50 µM
5,COc1ccc(-n2ncc3cc(OC)c(OC)cc3c2=O)cc1OC,≥ 100 µM
6,CCOC(=O)c1c(C)cc2cnn(-c3ccc(S(C)(=O)=O)cc3)c(=O)c2c1C,≥ 50 µM
7,COc1cc2cnn(-c3ccccc3Cl)c(=O)c2cc1OC,≥ 100 µM
8,CCOC(=O)c1c(C)cc2cnn(-c3ccc(OC)c(OC)c3)c(=O)c2c1C,≥ 50 µM
9,CCOC(=O)c1c(C)cc2cnn(-c3ccc(C)c(Cl)c3)c(=O)c2c1C,≥ 50 µM
10,CCOC(=O)c1c(C)cc2cnn(-c3ccc([N+](=O)[O-])cc3)c(=O)c2c1C,≥ 50 µM
11,CCOC(=O)c1c(C)cc2cnn(-c3ccc(C(=O)O)cc3)c(=O)c2c1C,≥ 50 µM
12,COc1ccc(-n2ncc3cc(OC)c(OC)cc3c2=O)cc1,≥ 100 µM
13,COc1cc2cnn(-c3ccccc3)c(=O)c2cc1OC,≥ 100 µM

# Species: Oryctolagus cuniculus
# Experiment: Inhibition of arachidonic acid induced platelet aggregation in rabbit platelet rich plasma, range 25-50
# Format: functional
# Details: read-out: ED50 (the source's name)
# Method in brief: as §1
row,SMILES,EC50
1,CCOC(=O)c1c(C)cc2cnn(-c3ccc(C)cc3)c(=O)c2c1C,25 µM
2,CCOC(=O)c1c(C)cc2cnn(-c3ccc(O)cc3)c(=O)c2c1C,25 µM

# Species: Oryctolagus cuniculus
# Experiment: Inhibition of arachidonic acid induced platelet aggregation in rabbit platelet rich plasma, range 5-10
# Format: functional
# Details: read-out: ED50 (the source's name)
# Method in brief: as §1
row,SMILES,EC50
1,CCOC(=O)c1c(C)cc2cnn(-c3ccc(OC)cc3)c(=O)c2c1C,5 µM
2,CCOC(=O)c1c(C)cc2cnn(-c3ccccc3C)c(=O)c2c1C,5 µM

# Species: Oryctolagus cuniculus
# Experiment: Inhibition of arachidonic acid induced platelet aggregation in rabbit platelet rich plasma, range 50-100
# Format: functional
# Details: read-out: ED50 (the source's name)
# Method in brief: as §1
row,SMILES,EC50
1,CCOC(=O)c1c(C)cc2cnn(-c3cccc(C)c3)c(=O)c2c1C,50 µM

# Tested on: not listed separately
# Experiment: Inhibition of human platelet cAMP Phosphodiesterase
# Format: functional
# Details: not given
# Method in brief: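 Low-Km cAMP phosphodiesterase from human platelets, prepared and assayed per an earlier method. Result expressed as IC50, the μM concentration inhibiting enzyme activity by 50%.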
row,SMILES,IC50
1,CCOC(=O)c1c(C)cc2cnn(-c3ccccc3)c(=O)c2c1C,10 µM
2,CCOC(=O)c1c(C)cc2cnn(-c3ccccc3Cl)c(=O)c2c1C,34 µM
3,COc1ccc(Cc2nccc3cc(OC)c(OC)cc23)cc1OC [PAPAVERINE],0.55 µM

# Species: Oryctolagus cuniculus
# Experiment: Inhibition of arachidonic acid induced platelet aggregation in rabbit platelet rich plasma, range 2-5
# Format: functional
# Details: read-out: ED50 (the source's name)
# Method in brief: as §1
row,SMILES,EC50
1,CCOC(=O)c1c(C)cc2cnn(-c3ccccc3)c(=O)c2c1C,2000 nM
2,CCOC(=O)c1c(C)cc2cnn(-c3ccccc3Cl)c(=O)c2c1C,2000 nM
3,CCOC(=O)c1c(C)cc2cnn(-c3ccccc3F)c(=O)c2c1C,2000 nM
4,CCOC(=O)c1c(C)cc2cnn(-c3ccc(N)cc3)c(=O)c2c1C,2000 nM
